Shown are actives, neighbours in structure and some others; about 2.9% of the full set was active somewhere.
HEK293 NFkB inh: lowers PMA/ionomycin-induced NF-kB signal in HEK293 cells | hit rate 0.21% among 62,000 | inhibition, % at 3 µM | HEK-293 NF-kB luciferase reporter, luminescence;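 active = inhibition above the mean of all tested compounds plus 3 SD, cut at about 40% in these data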;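 note: 0% = stimulated DMSO wells and 100% = 10 µM reference inhibitor 5653914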
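Signal: luciferase luminescence; Material: HEK-293 cells with stable firefly luciferase reporter driven by four HIV NF-kB elements; Probe or stimulus: PMA with ionomycin; Replication: tested once; Times: 1 h compound pretreatment, then 16 h stimulation at 37 °C, 5% CO2; Benchmarks: DMSO and 10 µM reference inhibitor; Evaluation: per-plate % inhibition versus controls.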
SF1 activator: activators of human nuclear receptor SF-1 | activation, % at 10 µM | CHO-K1 Gal4-SF-1 LBD luciferase reporter; % increase over DMSO SF-1-specific signal | hit rate 1.9% among 65,000 | Q13285;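 active = activation above the mean activation of all tested compounds plus 3 SD, cut at about 50% in these data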
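Assay system – CHO-K1 cells with Gal4–hSF-1 LBD chimera plus Gal4-driven luciferase · Quantity – 4,000 cells per well · Times – compound added 1 h post-seeding, 20 h exposure at 37 °C, 5% CO2 · Measured by – luciferase light emission · Benchmarks – DMSO and mock-transfected background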
Jurkat viability: reduces viability or proliferation of Jurkat cells. Jurkat E6.1 viability, ATP luminescence, 48 h. inhibition, % at 4 µM. hit rate 1.2% among 56,000. AID 463;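 active = inhibition above the mean inhibition of all tested compounds plus 3 SD, cut at about 28% in these data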
RORa activator: RORA (human) activation. CHO-K1 Gal4-RORA LBD luciferase reporter, luminescence; percent increase over mock-subtracted basal signal. hit rate 1.5% among 65,000. activation, % at 10 µM. AID 560;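 active = activation above the mean of all tested compounds plus 3 SD, cut at about 49% in these data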;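 note: 0% = DMSO-treated RORA cells and 100% = added signal equal to DMSO minus mock-transfected cells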
Target sequence (P35398 whole entry, looked up, the tested form may be a part): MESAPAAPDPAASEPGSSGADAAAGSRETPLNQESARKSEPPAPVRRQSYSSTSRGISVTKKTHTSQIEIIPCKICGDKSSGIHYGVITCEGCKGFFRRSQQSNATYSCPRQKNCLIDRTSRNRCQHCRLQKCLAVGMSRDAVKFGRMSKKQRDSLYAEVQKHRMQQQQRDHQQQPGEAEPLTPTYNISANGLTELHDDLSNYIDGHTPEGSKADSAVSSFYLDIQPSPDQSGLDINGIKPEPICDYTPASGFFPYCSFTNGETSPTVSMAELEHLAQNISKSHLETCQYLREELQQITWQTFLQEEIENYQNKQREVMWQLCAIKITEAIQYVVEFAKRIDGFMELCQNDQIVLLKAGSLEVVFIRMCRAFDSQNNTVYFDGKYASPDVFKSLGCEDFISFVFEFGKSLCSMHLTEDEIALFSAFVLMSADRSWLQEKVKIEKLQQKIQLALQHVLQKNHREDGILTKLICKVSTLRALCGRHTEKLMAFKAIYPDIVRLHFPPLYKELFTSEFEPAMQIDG
MT1-MMP txn act: MT1-MMP promoter transcription activation | hit rate 0.16% among 86,000 | activation factor at 10 µM | AID 750 | HT1080 MT1-MMP promoter luciferase reporter, luminescence, overnight; active compounds read high;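 active = activation factor of at least 2 for MT1-MMP transcription at 10 µM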
Active calls of the source: *.

Screening Nc1nonc1-c1nc2ccccc2n1Cc1ccccc1 returned HEK293 NFkB inh 13.4, SF1 activator 5.8, Jurkat viability 88.7*, RORa activator 38.5 and MT1-MMP txn act 1.1.
`Cc1ccc(N2C(=O)c3ccc(N)cc3C2=O)cc1C` gave HEK293 NFkB inh -28.0, SF1 activator 64.1*, Jurkat viability -7.0, RORa activator 106.9* and MT1-MMP txn act 1.8.
COC(=O)c1sc(N2C(=O)C(O)=C(C(=O)c3ccc(C)o3)C2c2ccc(F)cc2)nc1C (stereo not drawn) was read as HEK293 NFkB inh 16.0, SF1 activator -8.0, Jurkat viability -8.3, RORa activator 21.0 and MT1-MMP txn act 0.9.
Screening CSc1ccccc1NC(=O)COc1ccc(S(=O)(=O)N2CCCC2)cc1 returned HEK293 NFkB inh 4.7, SF1 activator -14.0, Jurkat viability 1.3, RORa activator 1.5 and MT1-MMP txn act 1.1.
Screening CCOC(=O)/C=C/S(=O)(=O)c1ccc(NC(C)=O)cc1 returned HEK293 NFkB inh 12.6, SF1 activator -14.9, Jurkat viability 52.5*, RORa activator -16.3 and MT1-MMP txn act 1.2.
`CSc1nnc(-c2sc3cc(C(F)(F)F)cnc3c2-c2ccccc2)n1C` gave MT1-MMP txn act 0.8.
Cc1nnc(NC(=O)c2ccco2)s1 was read as HEK293 NFkB inh -0.5, SF1 activator 5.3, Jurkat viability -6.6, RORa activator -3.3 and MT1-MMP txn act 1.2.
For Cc1cc2c(C)nc(-c3ccccc3)nc2o1 the results were HEK293 NFkB inh -6.4, SF1 activator 58.0*, Jurkat viability 0.3, RORa activator 60.3* and MT1-MMP txn act 2*.
`Cc1ccnc(SCCn2c(Br)nc3c2c(=O)n(C)c(=O)n3C)n1` gave HEK293 NFkB inh 26.1, SF1 activator 9.1, Jurkat viability -4.8, RORa activator 2.6 and MT1-MMP txn act 1.1.
Screening Cn1c(CNc2ccc(Cl)cc2)nc2ccccc21 returned HEK293 NFkB inh -36.6, SF1 activator 59.0*, Jurkat viability 2.9, RORa activator 36.9 and MT1-MMP txn act 1.6.
`Cn1c(NCc2ccccc2Cl)nc2ccccc21` gave HEK293 NFkB inh -13.6, SF1 activator 45.9, Jurkat viability -4.5, RORa activator 50.2* and MT1-MMP txn act 1.2.
OC1(c2cccc(C(F)(F)F)c2)CCN(c2ncnc3c2[nH]c2ccc(F)cc23)CC1 was read as HEK293 NFkB inh 23.7, SF1 activator -46.2, Jurkat viability 52.8*, RORa activator -32.1 and MT1-MMP txn act 1.3.
O=C(C1CCCN(S(=O)(=O)c2ccc(F)cc2)C1)N(Cc1cccs1)C1CC1 (stereo not drawn) was read as HEK293 NFkB inh 12.2, SF1 activator -20.9, RORa activator -16.2 and MT1-MMP txn act 1.1.
`CCCCNC(=O)c1cc(-c2ccc(OC)cc2)on1` gave HEK293 NFkB inh -11.9, SF1 activator 47.1 and RORa activator 59.0*.
For N#C/C(=C/c1ccc(N2CCCCCC2)o1)c1ccc(F)cc1 the results were HEK293 NFkB inh 0.7, SF1 activator -19.0, Jurkat viability 98.8*, RORa activator -62.1 and MT1-MMP txn act 1.3.
Screening CSCc1nnc(NC(=O)c2ccc(S(=O)(=O)N(CC(C)C)CC(C)C)cc2)o1 returned HEK293 NFkB inh 20.4, SF1 activator -48.1, Jurkat viability 87.6*, RORa activator -15.3 and MT1-MMP txn act 1.1.
`CCCC(=O)Nc1ccc(NC(=O)c2cccc(OC)c2)nc1` gave HEK293 NFkB inh -11.0, SF1 activator 60.4*, Jurkat viability -3.5, RORa activator 44.5 and MT1-MMP txn act 1.5.
For Clc1ccc(-c2nnc(N3CCCC3)nn2)cc1 the results were HEK293 NFkB inh -23.9, SF1 activator 40.7 and RORa activator 54.6*.
For CC(=O)Nc1ccc2c(c1)C(=O)N(c1ccc(C)cc1)C2=O the results were MT1-MMP txn act 0.8.
For Cc1cc(Cl)cc(Br)c1OCCCN1C(=O)NC(C)(C)C1=O the results were MT1-MMP txn act 1.1.
`O=C(Nc1ccc2nc(-c3ccco3)c(-c3ccco3)nc2c1)NC1CC1` gave MT1-MMP txn act 1.1.
For O=C(c1cc(-c2ccccc2)on1)N1CCCC1 the results were HEK293 NFkB inh -27.4, SF1 activator 56.7*, Jurkat viability -5.9, RORa activator 24.6 and MT1-MMP txn act 0.9.
